hERG protect = compounds protecting human hERG from proarrhythmic drug block; CHO-hERG, FluxOR thallium flux, dofetilide IC70 present; hit rate 0.51% among 310,000; activation (rescue from dofetilide block), less the hit threshold, % at 10 µM;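 active = activation above the mean of controls blocked by dofetilide plus 5 SD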;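 note: thallium influx through hERG after potassium depolarization seen as dye fluorescence rise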
KCNK9 inh = blocks the human KCNK9 two-pore domain potassium channel. B-score at 10 µM. AID 488922. hit rate 1.2% among 310,000. HEK293 KCNK9, FluxOR thallium flux fluorescence; active compounds read low. Q9NPC2;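 active = ratio B-score over 3 SD below the library mean, with starting fluorescence within 5 SD of its mean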;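 note: negative B-score means less thallium flux so channel inhibition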
Target sequence (Q9NPC2 whole entry, looked up, the tested form may be a part): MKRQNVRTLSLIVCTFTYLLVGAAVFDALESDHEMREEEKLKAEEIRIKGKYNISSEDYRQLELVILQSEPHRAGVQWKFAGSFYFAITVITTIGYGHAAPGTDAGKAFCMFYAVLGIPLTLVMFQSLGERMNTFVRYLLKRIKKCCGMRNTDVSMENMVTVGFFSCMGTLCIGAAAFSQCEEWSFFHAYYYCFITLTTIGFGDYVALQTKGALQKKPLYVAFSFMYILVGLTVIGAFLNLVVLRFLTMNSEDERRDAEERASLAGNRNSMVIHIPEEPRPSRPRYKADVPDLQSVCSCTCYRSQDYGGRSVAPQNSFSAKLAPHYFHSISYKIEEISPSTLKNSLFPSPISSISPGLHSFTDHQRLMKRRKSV
KCNQ1 act = human KCNQ1 channel potentiation or activation. CHO-K1 KCNQ1, thallium flux FluxOR fluorescence; active compounds read high. B-score at 10 µM. P51787. hit rate 0.35% among 310,000. AID 2648;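 active = fluorescence ratio B-score, a plate-corrected score, at least three library SD, with initial intensity B-score within 5 SD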
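Assay system: stable KCNQ1 CHO-K1 line; medium: assay buffer, equal DMSO in all wells; timing: 90 min dye loading and 20 min compound exposure, both at room temperature; technique: kinetic FluxOR thallium fluorescence, 10-s 1-Hz baseline, 110-s post-stimulus read; read-out basis: B score of baseline-normalized fluorescence ratio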
Kir21 block = Kir2.1 (mouse) channel inhibition | B-score at 10 µM | HEK293-Kir2.1, FluxOR thallium flux fluorescence; active compounds read low | hit rate 0.85% among 310,000;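 active = fluorescence ratio B-score at or below minus 3 SD of library scores, with starting-brightness B-score within 2 SD, cut at about -4.2 in these data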;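 note: channel flux triggered by added potassium and thallium sulfate stimulus; B-score of peak minus minimum fluorescence over baseline after thallium stimulus; more negative B-score means stronger Kir2.1 block with less thallium influx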
KCNK3 inh = human KCNK3 channel inhibition, primary screen. CHO-KCNK3 thallium flux, FluxOR fluorescence; active compounds read low. B-score at 10 µM. hit rate 0.84% among 340,000. AID 602410;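 active = B-score under library mean minus 4 SD, starting fluorescence ratio at most library mean plus 5 SD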;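 note: more negative B-score means stronger inhibition of thallium flux through KCNK3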
KCNQ1 block = blocks the human KCNQ1 potassium channel. P51787. CHO-K1 KCNQ1, FluxOR thallium flux fluorescence; active compounds read high. B-score at 10 µM. hit rate 1.3% among 310,000;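 active = compounds whose thallium flux B-score, printed positive for inhibition, exceeds three library SD while starting fluorescence stays within three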;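 note: channel opened by potassium depolarization with thallium stimulus after 20 min compound exposure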
KCNK9 inh conf = confirmation of human KCNK9 potassium channel inhibitors. shares compounds with KCNK9 inh. HEK293 KCNK9 cells, FluxOR thallium flux fluorescence. inhibition, % at 10 µM. hit rate 43% among 4,900. AID 492992;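 active = thallium signal inhibited by more than 5 SD of the compound-free buffer control wells, on both duplicate plates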;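 note: 0% = assay buffer control wells without compound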
Kir2-1 spec = selectivity of KCNK9 modulators against mouse Kir2.1. shares compounds with KCNK9 inh. Kir2.1 cells, FluxOR thallium flux fluorescence. inhibition, % at 10 µM. hit rate 4% among 4,900. AID 492993;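 active = thallium signal drop more than 5 SD beyond the mean of the no-compound control wells, seen in both duplicate plates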;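 note: signal is fluorescence rise after thallium addition divided by baseline fluorescence; plate controls were assay buffer only for no effect and full block by chlorpromazine control for full effect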
HEK293 Tl ctr = non-induced cell nonspecific activity of KCNK9 modulators; shares compounds with KCNK9 inh; non-induced KCNK9-HEK293, FluxOR thallium flux; inhibition, % at 10 µM; hit rate 40% among 4,900;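 active = thallium signal drop beyond 5 SD of the untreated control mean, on both duplicate plates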;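 note: plate controls were buffer only IC0 wells for no effect and SID17386958 at its maximal inhibitory level for full effect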
KCNK3 confirm = confirmation of human KCNK3 two-pore domain potassium channel inhibitors | CHO-KCNK3 thallium flux, FluxOR fluorescence; 0% buffer, 100% carvedilol maximal block | shares compounds with KCNK3 inh | ratio percent of control, % at 10 µM | hit rate 99% among 2,400;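 active = ratio percent of control, averaged over triplicates, above buffer control mean plus 5 SD, cut at about 64% in these data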;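 note: ratio is the fluorescence rise from min to max over baseline after thallium stimulus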
KCNK3 noninduced = counter-screen for KCNK3 inhibitors: effect in non-induced cells; shares compounds with KCNK3 inh; non-induced KCNK3 parental cells, FluxOR thallium flux; active compounds read low; thallium flux ratio (lower = more inhibition) at 10 µM; hit rate 40% among 2,400;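 active = thallium flux ratio, averaged over three wells, more than 5 SD below the buffer control mean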;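 note: host cells are CHO cells without KCNK3 induction; ratio is peak minus trough fluorescence over baseline then normalized to buffer controls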
An asterisk follows results filed as active; i = inactive; . = no result given. Sampled rows, rich in hits. Any-hit rate of the full collection: about 3.7%.

SMILES	hERG protect	KCNK9 inh	KCNQ1 act	Kir21 block	KCNK3 inh	KCNQ1 block	KCNK9 inh conf	Kir2-1 spec	HEK293 Tl ctr	KCNK3 confirm	KCNK3 noninduced
N#Cc1nc(Cc2ccccc2)oc1N1CCC(Cc2ccccc2)CC1	-7	i	i	0.99	i	i	i	i	i	.	.
CCOC(=O)/C(=C/c1ccc(OC(=O)c2ccncc2)cc1)C(C)=O	-14	i	i	-1	i	i	.	.	.	.	.
Cc1c(C)n(C(=O)CN2CCN(c3ccccc3)CC2)c2ccccc12	-10	i	i	0.9	-10*	i	i	i	i	83*	i
COc1ccccc1CNC(=S)NCc1ccc(F)cc1	-10	i	i	-0.11	i	i	.	.	.	.	.
Cc1ccc(C(C)C)c(OCCN2CCc3ccccc3C2)c1	0	i	i	-3.1	-9.7*	i	i	i	i	127*	i
CCCN(/C=N/c1sc2c(c1C#N)CCCCC2)CCC	-20	-19*	i	-1.5	-11*	i	69%*	i	48%*	105*	i
O=C(CC1SC(N2CCCC2)=NC1=O)Nc1ccc(C(=O)NCCOc2ccccc2F)cc1 (stereo not given)	.	.	.	.	i	.	.	.	.	.	.
O=C(Nc1ccccc1)C1=C(O)CC(c2ccco2)CC1=Nc1ccccc1 (stereo not given)	-7	-12*	i	0.05	i	i	27%*	i	36%*	115*	0.16*
O=C(CCC(=O)c1ccc(Cl)s1)Nc1ncccc1O	.	.	.	.	i	.	.	.	.	.	.
CCOc1cc(-c2nc(-c3ccccc3)c(-c3cc([N+](=O)[O-])ccc3C)[nH]2)ccc1O	-16	-12*	i	1.4	-9.6*	7*	56%*	i	i	124*	0.12*
O=C(CC(CC(=O)c1ccccc1)C(=O)O)c1ccccc1	-15	i	i	0.09	i	i	.	.	.	.	.
COc1ccc(C(=O)OC(C(=O)c2ccccc2)c2ccccc2)cc1 (stereo not given)	-4	-19*	i	-0.63	-9.6*	i	77%*	i	46%*	115*	i
Cc1cccc(C)c1NC(=O)c1sccc1SCc1cccc(C(F)(F)F)c1	-9	-14*	i	0.72	-9.4*	i	56%*	49%*	45%*	101*	0.16*
CCOC(=O)[C@H]1[C@H]2COc3ccc(Br)cc3[C@H]2N2C(=O)CN(Cc3ccc(C)cc3)C(=O)[C@@]12C	.	.	.	.	i	.	.	.	.	.	.
CCn1c(C(=O)N2CCCC(C(=O)NCCCc3ccccc3)C2)cc2sccc21 (stereo not given)	-9	i	i	-0.73	i	i	i	i	i	.	.
Cc1ccc(C(=O)N(CCc2ccccc2)Cc2ccccc2)cc1S(=O)(=O)N1CCCCC1	-13	-13*	i	-0.62	-9.1*	i	76%*	i	30%*	103*	i
COc1ccccc1CNS(=O)(=O)c1cc(-c2cc(C)no2)ccc1C(C)C	-16	-11*	i	-0.43	-9.5*	6*	60%*	i	38%*	119*	0.14*
CC(C)(C)c1cc(C(=O)NNc2cccc(Cl)c2)n(Cc2ccccc2)n1	-11	-15*	i	-2.2	-12*	10*	64%*	i	48%*	123*	i
